pKd: −log10 of the molar value. “And” between values parts separate entries of the source, which are not always exact repeats. Identical values can stand only once. Like-named read-outs stand apart in the source and are kept apart here. Square brackets hold non-standard residues; d marks the D form. Peptide text beside a SMILES is read from it. Orn(N5-OH,N5-Ac) = CC(=O)N(O)CCC[C@H](N)C(=O)O
How the values were obtained:
[1] = test system: AbaPiuA; test: Fluorescence quenching binding, AbaPiuA-FM sensor; design: species or system Acinetobacter baumannii
Outline: (§1)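 Cys-mutant receptor made in E. coli hosts (entA, tonB+ or ΔtonB) grown in iron-deficient MOPS at 37 °C to late exponential phase. Cells washed in 50 mM NaHPO₄ pH 6.7, labeled in situ with 5 μM fluorescein maleimide for 15 min at 37 °C, quenched with 100 μM β-mercaptoethanol, then resuspended in PBS + 0.2% glucose. Binding used 2.5 × 10⁷ cells in 2 ml, stirred at 37 °C. Iron complex added stepwise; 520 nm emission quenching read in triplicate; 1-F/F₀ vs [ligand] fitted to single-site model for KD.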

[2] = test system: EcoFiu; test: Fluorescence quenching binding, EcoFiu-FM sensor; design: species or system Escherichia coli
Outline: as §1

[3] = biological target: T1, KpnIroN (Klebsiella pneumoniae, UniProt A0ACD7U953, T234C); test: Fluorescence quenching binding, KpnIroN-FM sensor
T1 sequence (A0ACD7U953 25-724 T234C): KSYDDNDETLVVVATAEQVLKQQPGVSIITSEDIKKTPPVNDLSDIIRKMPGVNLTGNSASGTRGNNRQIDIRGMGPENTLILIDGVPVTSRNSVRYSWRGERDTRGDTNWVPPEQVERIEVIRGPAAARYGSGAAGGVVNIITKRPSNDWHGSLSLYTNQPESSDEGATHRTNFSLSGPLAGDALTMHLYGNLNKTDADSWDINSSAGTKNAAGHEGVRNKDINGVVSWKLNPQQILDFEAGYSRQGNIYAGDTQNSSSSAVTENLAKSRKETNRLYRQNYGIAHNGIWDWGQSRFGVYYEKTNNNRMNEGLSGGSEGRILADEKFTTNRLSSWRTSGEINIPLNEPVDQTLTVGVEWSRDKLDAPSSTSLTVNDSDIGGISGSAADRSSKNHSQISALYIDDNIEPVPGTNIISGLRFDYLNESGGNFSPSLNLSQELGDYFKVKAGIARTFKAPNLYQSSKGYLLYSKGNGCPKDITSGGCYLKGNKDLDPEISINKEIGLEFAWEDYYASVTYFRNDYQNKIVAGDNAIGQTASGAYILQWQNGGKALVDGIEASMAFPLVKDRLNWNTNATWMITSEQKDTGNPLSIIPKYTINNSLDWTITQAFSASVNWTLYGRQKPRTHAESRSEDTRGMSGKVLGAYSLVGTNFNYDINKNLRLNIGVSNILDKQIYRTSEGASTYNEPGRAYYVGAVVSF
Outline: as §1

[4] = test system: AbaPirA; test: Fluorescence quenching binding, AbaPirA-FM sensor; design: species or system Acinetobacter baumannii
Outline: as §1

[5] = test system: EcoCir; test: Fluorescence quenching binding, EcoCir-FM sensor; design: species or system Escherichia coli
Outline: as §1

[6] = test system: AbaFepA; type: binding, Acinetobacter baumannii
[7] = biological target: KpnFyuA (Klebsiella pneumoniae, UniProt A4GZD6, S653C); test: Fluorescence quenching binding, KpnFyuA-FM sensor; conditions: 50% quenching
[8] = biological target: human siderocalin (HsaSCN) (Homo sapiens, UniProt P80188, Q148C); test: Fluorescence quenching binding, purified HsaSCN-FM sensor; conditions: HsaSCN-FM (Q128C), purified protein
[9] = biological target: T2, EcoIutA (Escherichia coli, UniProt B7LI14, T574C); test: Fluorescence quenching binding, EcoIutA-FM sensor
T2 sequence (B7LI14 26-733 T574C): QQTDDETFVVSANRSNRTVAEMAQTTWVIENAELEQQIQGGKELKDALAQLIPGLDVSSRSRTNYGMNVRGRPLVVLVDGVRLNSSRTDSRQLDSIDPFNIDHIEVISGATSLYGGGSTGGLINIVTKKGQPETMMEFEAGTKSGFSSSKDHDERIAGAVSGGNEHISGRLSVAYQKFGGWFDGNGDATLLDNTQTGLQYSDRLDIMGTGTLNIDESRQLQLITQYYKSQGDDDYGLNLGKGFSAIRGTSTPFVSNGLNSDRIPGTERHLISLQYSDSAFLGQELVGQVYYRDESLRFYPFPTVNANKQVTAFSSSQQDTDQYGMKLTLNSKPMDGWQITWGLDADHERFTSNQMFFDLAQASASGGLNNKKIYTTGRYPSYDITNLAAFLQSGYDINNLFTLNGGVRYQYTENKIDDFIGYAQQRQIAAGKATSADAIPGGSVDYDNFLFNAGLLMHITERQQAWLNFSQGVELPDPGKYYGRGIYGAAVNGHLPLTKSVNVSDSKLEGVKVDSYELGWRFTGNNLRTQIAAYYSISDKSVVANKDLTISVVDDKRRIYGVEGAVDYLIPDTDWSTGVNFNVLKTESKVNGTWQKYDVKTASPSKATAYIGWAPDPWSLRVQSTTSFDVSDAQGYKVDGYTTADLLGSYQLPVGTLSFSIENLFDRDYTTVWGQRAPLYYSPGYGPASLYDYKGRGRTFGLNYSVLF

[10] = biological target: T3, EcoFepA (Escherichia coli, UniProt P05825, A720C); test: Fluorescence quenching binding, EcoFepA-FM sensor
T3 sequence (P05825 23-746 A720C): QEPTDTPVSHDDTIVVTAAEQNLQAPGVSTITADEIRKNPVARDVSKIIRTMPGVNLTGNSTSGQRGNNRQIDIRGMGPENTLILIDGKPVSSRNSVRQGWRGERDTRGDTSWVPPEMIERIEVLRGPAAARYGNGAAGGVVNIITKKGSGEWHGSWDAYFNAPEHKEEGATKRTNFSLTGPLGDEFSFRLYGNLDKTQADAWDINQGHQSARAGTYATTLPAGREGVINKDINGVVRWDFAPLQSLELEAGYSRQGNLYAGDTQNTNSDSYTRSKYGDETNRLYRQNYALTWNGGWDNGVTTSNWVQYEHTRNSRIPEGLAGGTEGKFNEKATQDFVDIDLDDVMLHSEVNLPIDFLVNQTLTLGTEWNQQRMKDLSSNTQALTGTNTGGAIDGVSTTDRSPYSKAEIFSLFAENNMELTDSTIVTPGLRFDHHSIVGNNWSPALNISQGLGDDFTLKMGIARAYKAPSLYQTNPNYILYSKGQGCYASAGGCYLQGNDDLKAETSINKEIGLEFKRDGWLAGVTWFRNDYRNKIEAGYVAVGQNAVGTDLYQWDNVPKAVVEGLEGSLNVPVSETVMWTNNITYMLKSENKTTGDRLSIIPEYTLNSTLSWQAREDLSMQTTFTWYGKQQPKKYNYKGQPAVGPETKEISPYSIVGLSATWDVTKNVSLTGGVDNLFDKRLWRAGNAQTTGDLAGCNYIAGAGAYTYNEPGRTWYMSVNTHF

[11] = biological target: T4, EcoFepB (Escherichia coli, UniProt P0AEL6, T297C); test: Fluorescence quenching binding, purified EcoFepB-FM sensor
T4 sequence (P0AEL6 27-318 T297C): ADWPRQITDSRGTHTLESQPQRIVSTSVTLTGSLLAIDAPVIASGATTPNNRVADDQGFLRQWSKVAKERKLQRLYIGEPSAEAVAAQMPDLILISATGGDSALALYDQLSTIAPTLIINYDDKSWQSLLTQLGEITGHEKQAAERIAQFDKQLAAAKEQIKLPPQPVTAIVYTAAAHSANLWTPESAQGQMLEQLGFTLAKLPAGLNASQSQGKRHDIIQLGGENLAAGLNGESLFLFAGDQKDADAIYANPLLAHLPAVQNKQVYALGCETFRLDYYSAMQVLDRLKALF
Outline: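 His-tagged T297C FepB expressed from pET28 in E. coli and purified by metal affinity chromatography. Labeled with 5 μM fluorescein maleimide at pH 6.77 for 15 min, then repurified by gel filtration. Apo or ferric siderophores added at increasing concentrations, with three quenching determinations per concentration. Mean values fitted to a single-site binding model to give KD.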

[12] = biological target: T1, KpnIroN; conditions: cited from earlier work
[13] = biological target: T5, PaeFpvA (Pseudomonas aeruginosa, UniProt P48632, T660C); test: Fluorescence quenching binding, PaeFpvA-FM sensor
T5 sequence (P48632 44-815 T660C): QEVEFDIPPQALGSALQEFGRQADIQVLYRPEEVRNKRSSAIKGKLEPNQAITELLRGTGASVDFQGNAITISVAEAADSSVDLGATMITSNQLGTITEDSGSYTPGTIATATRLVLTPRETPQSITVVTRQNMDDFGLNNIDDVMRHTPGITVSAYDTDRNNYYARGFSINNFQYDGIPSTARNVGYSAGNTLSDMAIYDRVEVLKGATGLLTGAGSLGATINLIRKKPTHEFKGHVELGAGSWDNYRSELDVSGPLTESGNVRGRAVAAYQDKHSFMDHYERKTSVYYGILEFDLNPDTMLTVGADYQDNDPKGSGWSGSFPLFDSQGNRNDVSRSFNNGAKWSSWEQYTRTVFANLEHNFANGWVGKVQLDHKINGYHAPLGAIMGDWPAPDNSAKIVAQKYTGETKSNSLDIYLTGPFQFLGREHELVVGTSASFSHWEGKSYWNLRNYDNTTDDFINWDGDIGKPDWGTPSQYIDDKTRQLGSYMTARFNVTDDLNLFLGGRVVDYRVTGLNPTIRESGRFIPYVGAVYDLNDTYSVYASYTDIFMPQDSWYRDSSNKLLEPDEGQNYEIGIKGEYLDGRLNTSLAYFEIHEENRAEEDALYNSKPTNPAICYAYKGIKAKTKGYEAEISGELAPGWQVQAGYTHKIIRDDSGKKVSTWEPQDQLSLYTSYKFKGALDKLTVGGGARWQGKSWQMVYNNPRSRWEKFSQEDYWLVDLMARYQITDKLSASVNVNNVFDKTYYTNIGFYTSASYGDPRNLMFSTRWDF
Outline: as §1

[14] = test system: Iron-deficient Gram-negative bacteria, with maximally expressed chromosomal FepA; conditions: cited from earlier work
[15] = biological target: T3, EcoFepA; conditions: cited from earlier work

Sequence of human siderocalin (HsaSCN) (P80188 21-198 Q148C): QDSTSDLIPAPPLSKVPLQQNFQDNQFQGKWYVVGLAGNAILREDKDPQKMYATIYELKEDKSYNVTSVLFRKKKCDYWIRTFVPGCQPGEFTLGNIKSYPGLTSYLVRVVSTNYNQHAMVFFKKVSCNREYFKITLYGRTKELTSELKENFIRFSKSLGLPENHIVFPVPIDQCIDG

SMILES: CC(C)(O/N=C(\C(=O)N[C@@H]1C(=O)N2C(C(=O)[O-])=C(C[N+]3(CCNC(=O)c4ccc(O)c(O)c4Cl)CCCC3)CS[C@H]12)c1csc(N)n1)C(=O)O [FDC, cefidericol]
- binding (in words) [1]: bound
- binding (in words) [2]: bound
- binding (in words) [3]: bound
- binding (in words) [4]: bound
- binding (in words) [5]: bound
- binding (in words) [6]: bound

SMILES: CC(C)(C1=N[C@@](C)(C(=O)O)CS1)[C@H](O)[C@@H]1CS[C@H]([C@H]2CSC(c3ccccc3O)=N2)N1.[Fe+3] [FeYbt]
- pKd [7]: 9.00
- pKd [8]: 4.96

SMILES: CC(=O)N(O)CCCC[C@H](NC(=O)CC(O)(CC(=O)N[C@@H](CCCCN(O)C(C)=O)C(=O)O)C(=O)O)C(=O)O.[Fe+3] [FeAbn, ferric aerobactin]
- pKd ([9]; EcoIutA-FM sensor, fluorescence quenching): 8.22

SMILES: O=C(N[C@H]1COC(=O)[C@@H](NC(=O)c2cccc(O)c2O)COC(=O)[C@@H](NC(=O)c2cccc(O)c2O)COC1=O)c1cccc(O)c1O [Ent, enterobactin]
- pKd [10]: 7.57
- binding (in words) [11]: bound

SMILES: O=C(N[C@H]1COC(=O)[C@@H](NC(=O)c2cccc(O)c2O)COC(=O)[C@@H](NC(=O)c2cccc(O)c2O)COC1=O)c1cccc(O)c1O.[Fe+3] [FeEnt, ferric enterobactin]
- pKd [12]: 9.40
- binding (in words) [13]: weakly bound
- binding (in words) [2]: bound
- transport rate [14]: ~50 pmol/10^9 cells/min
- fold higher affinity for FeEnt than for FeGEnt ([10]; EcoFepA-FM): ~300 fold
- binding (in words) [5]: bound
- pKd ([6]; AbaFepA-FM sensor, fluorescence quenching): ~7.60 and 7.77
- pKd ([11]; EcoFepB-FM (T297C), purified protein): 4.37
- fold less affinity than EcoFepA ([11]; FeEnt, EcoFepB-FM vs EcoFepA): about 100 fold
- pKd [8]: 7.92 to 8.00
- pKd ([15]; ref 53, 68, 69, 70): 9.40 to 10.00
- pKd ([15]; ref 53): 9.40

SMILES: O=C(O)c1cccc(O)c1O.[Fe+3] [FeDHB]
- binding (in words) [13]: weakly bound
- binding (in words) [2]: did not bind
- binding (in words) [11]: bound
- pKd [8]: 6.48

SMILES: CC(=O)N([O-])CCC[C@@H]1NC(=O)CNC(=O)CNC(=O)CNC(=O)[C@H](CCCN([O-])C(C)=O)NC(=O)[C@H](CCCN([O-])C(C)=O)NC1=O.[Fe+3] [Fc, ferrichrome] (cyclo(GGG[Orn(N5-OH,N5-Ac)][Orn(N5-OH,N5-Ac)][Orn(N5-OH,N5-Ac)]))
- binding (in words) [9]: did not measurably bind
- pKd [8]: 6.96

From publication PMC8921320 (The Journal of Biological Chemistry, 2022)
